Laboratory results taken from ChEMBL document CHEMBL2163188, “Discovery of piragliatin--first glucokinase activator studied in type 2 diabetic patients” (J Med Chem, 2012).
Active and inactive are the calls of the source. The rule behind the calls is not given here.

What was measured:
[1] = test system: Mus musculus; assay: Antidiabetic activity in po dosed DIO C57Bl/6J mouse assessed as reduction of fasting and postprandial glucose level administered 1 hr before glucose challenge by OGTT; assay type: functional, organism-based
How it was run: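 Male DIO C57Bl/6J mice were fasted overnight and dosed orally at 5, 10 or 15 mg/kg in Gelucire44/14:ethanol:PEG400 (4:66:30 v/w/v). An oral glucose challenge of 1 g/kg followed 1 h later. Tail-snip blood glucose was read on a YSI analyzer up to 120 min. Food was withheld throughout; n = 6 per time point; means ± SD; Student's t test.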

[2] = molecular target: T1, Hexokinase-4 (Homo sapiens) (UniProt P35557); assay: Activation of human recombinant glucokinase assessed as concentration required for 1.5 fold increase in enzymatic activity
T1 sequence (whole entry): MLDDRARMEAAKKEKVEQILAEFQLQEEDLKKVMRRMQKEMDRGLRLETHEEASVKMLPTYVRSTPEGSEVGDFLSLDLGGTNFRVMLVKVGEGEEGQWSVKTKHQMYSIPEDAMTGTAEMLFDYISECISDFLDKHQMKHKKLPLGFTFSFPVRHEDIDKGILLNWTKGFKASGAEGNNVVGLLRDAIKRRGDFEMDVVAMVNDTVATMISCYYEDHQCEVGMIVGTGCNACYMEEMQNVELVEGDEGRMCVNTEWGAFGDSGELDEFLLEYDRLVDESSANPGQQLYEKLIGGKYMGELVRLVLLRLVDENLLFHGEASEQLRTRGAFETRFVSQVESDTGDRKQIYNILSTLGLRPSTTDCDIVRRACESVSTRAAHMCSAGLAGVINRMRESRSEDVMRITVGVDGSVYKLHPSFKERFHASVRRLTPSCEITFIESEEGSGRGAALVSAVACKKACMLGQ
How it was run: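 Human recombinant GK; activator at fixed concentrations from ∼0.010 to 30 μM, each in duplicate, with glucose held at 5 mM. SC1.5 is the activator concentration giving a 1.5-fold rise in enzymatic activity over untreated GK. Assay CV was about 15%.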

[3] = test system: Liver microsomes; assay: Drug degradation in human liver microsomes assessed as formation of metabolite 2 level at 20 uM after 30 mins by LCMS/MS analysis; assay type: ADME, Microsome; conditions: 0.5 h
How it was run: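 Pooled human liver microsomes at 1 or 2 mg/mL protein in 0.1 M potassium phosphate pH 7.4 with 3 mM MgCl2, 1 mM EDTA and 1 mM NADPH. Substrate was 20 μM C-14 labelled compound, with 1% methanol final. Incubation ran 30 min after a 5 min preincubation and was stopped with ice-cold methanol or 50% aqueous TFA.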

Compound | Activity [1] | Activity [2] | Drug metabolism [3]
CS(=O)(=O)c1ccc([C@@H](CC2CCCC2)C(=O)Nc2cnccn2)cc1Cl | Active | 0.14 µM | –
CS(=O)(=O)c1ccc([C@@H](CC2CCC(O)C2)C(=O)Nc2cnccn2)cc1Cl (mixture of isomers) | – | 2.37 µM | –
CS(=O)(=O)c1ccc([C@@H](CC2CCCC2=O)C(=O)Nc2cnccn2)cc1Cl (mixture of isomers) | – | 0.19 µM | –
CS(=O)(=O)c1ccc([C@@H](CC2CCCC2O)C(=O)Nc2cnccn2)cc1Cl (mixture of isomers) | – | 2.73 µM | –
CS(=O)(=O)c1ccc(C(CC2CCCC2)C(=O)Nc2ncc(Br)s2)cc1 (racemic) | – | 0.135 µM | 42.7 ng/mL
CS(=O)(=O)c1ccc(C(CC2CCCC2)C(=O)Nc2ncc(C(N)=O)s2)cc1 (racemic) | – | 0.734 µM | < 10 ng/mL
CNC(=O)c1cnc(NC(=O)C(CC2CCCC2)c2ccc(S(C)(=O)=O)cc2)s1 (racemic) | – | 1.4 µM | < 10 ng/mL
CS(=O)(=O)c1ccc(C(CC2CCCC2)C(=O)Nc2ncc([N+](=O)[O-])s2)cc1 (racemic) | – | 4.17 µM | < 10 ng/mL
CS(=O)(=O)c1ccc(C(CC2CCCC2)C(=O)Nc2nc(CCO)cs2)cc1 (racemic) | – | 0.667 µM | 167.3 ng/mL
CS(=O)(=O)c1ccc(C(CC2CCCC2)C(=O)Nc2nc(CO)cs2)cc1 (racemic) | – | 0.48 µM | 88.7 ng/mL
CS(=O)(=O)c1ccc(C(CC2CCCC2)C(=O)Nc2ncc(Cl)s2)cc1 (racemic) | – | 0.148 µM | 48 ng/mL
CS(=O)(=O)c1ccc(C(CC2CCCC2)C(=O)Nc2ccc3ccccc3n2)cc1 (racemic) | – | 1.38 µM | –
CS(=O)(=O)c1ccc(C(CC2CCCC2)C(=O)Nc2ccc3ccccc3n2)cc1Cl (racemic) | – | 0.12 µM | –
CS(=O)(=O)c1ccc(C(CC2CCCC2)C(=O)Nc2ccccn2)cc1 (racemic) | – | 1.21 µM | –
